{"source": "ChEMBL document CHEMBL1772948", "about": "“Chemistry and biology of macrolide antiparasitic agents” (J Med Chem, 2011)", "key": {"Bacillus subtilis": {"system": "Bacillus subtilis", "experiment": "Antibacterial activity against Bacillus subtilis", "type": "functional"}, "HFF": {"system": "HFF", "experiment": "Cytotoxicity against HFF after 48 hrs by MTS assay", "type": "cell-based", "conditions": "human", "outline": "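Low-passage HFF seeded in 96-well plates and incubated 24h at 37 °C, then exposed to varying macrolide concentrations for 2 days; medium replaced with fresh medium plus MTS, 4h at 37 °C, absorbance 490 nm; CC50 = dose reducing viability by 50%.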"}, "Toxoplasma gondii [1]": {"system": "Toxoplasma gondii", "experiment": "Antiparasitic activity against yellow fluorescent protein expressing Toxoplasma gondii 2F-1 infected in HFF treated immediately after infection measured after 48 hrs", "type": "functional, organism-based", "conditions": "2F-1, 48 h"}, "Toxoplasma gondii [2]": {"system": "Toxoplasma gondii", "experiment": "Antiparasitic activity against yellow fluorescent protein expressing Toxoplasma gondii 2F-1 treated immediately after infection for 48 hrs followed by reinoculated into fresh HFF monolayers measured after 48 hrs", "type": "functional, organism-based", "conditions": "2F-1, 48 h", "outline": "(§1)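 Two-cycle protocol in HFF at 37 °C, 5% CO2, DMEM with 10% FBS. \"0h\": compound added with parasites, 48 h. \"6h\": parasites pre-incubated 6 h, uninvaded parasites removed, fresh medium with compound added, 42 h. Released tachyzoites were then harvested, purified and inoculated into fresh HFF without compound for the 2nd cycle. At least triplicate.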"}, "Toxoplasma gondii [3]": {"system": "Toxoplasma gondii", "experiment": "Antiparasitic activity against yellow fluorescent protein expressing Toxoplasma gondii 2F-1 infected in HFF treated 6 hrs after infection measured after 48 hrs", "type": "functional, organism-based"}, "Toxoplasma gondii [4]": {"system": "Toxoplasma gondii", "experiment": "Antiparasitic activity against yellow fluorescent protein expressing Toxoplasma gondii 2F-1 treated 6 hrs after infection for 42 hrs followed by reinoculated into fresh HFF monolayers measured after 48 hrs", "type": "functional, organism-based", "outline": "as §1"}, "Toxoplasma gondii [5]": {"system": "Toxoplasma gondii", "experiment": "Antiparasitic activity against green fluorescent protein expressing […] deficient Toxoplasma gondii RH infected in HFF assessed as decrease in density of parasitophorous vacuoles at 10 uM treated immediately after infection measured after 24 hrs by microscopic analysis", "type": "functional, organism-based", "outline": "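GFP T. gondii RHΔhxgprt in HFF, compound (10 μM) added either with the inoculum (\"0h\") or after 6 h pre-infection and washing (\"6h\"); vacuoles per microscope field scored at 24 h, at least 20 random fields from each of three experiments.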"}, "Toxoplasma gondii [6]": {"system": "Toxoplasma gondii", "experiment": "Antiparasitic activity against Toxoplasma gondii 2F-1 expressing yellow fluorescent protein infected in HFF after 4 days", "type": "functional, organism-based", "conditions": "2F-1, 96 h"}, "Toxoplasma gondii [7]": {"system": "Toxoplasma gondii", "experiment": "Antiparasitic activity against green fluorescent protein expressing hwgprt deficient Toxoplasma gondii RH infected in HFF assessed as reduction of ycf24/UPRT genes copy number ratio at 1 uM treated for 48 hrs after 6 hrs infection followed by reinoculated into fresh HFF monolayers measured after 48 hrs by RT-PCR analysis", "type": "functional"}, "Toxoplasma gondii [8]": {"system": "Toxoplasma gondii", "experiment": "Antiparasitic activity against clindamycin-resistant Toxoplasma gondii 4 infected in HFF assessed as reduction of ycf24/UPRT genes copy number ratio at 1 uM treated for 48 hrs after 6 hrs infection followed by reinoculated into fresh HFF monolayers measured after 48 hrs by RT-PCR analysis", "type": "functional"}, "Toxoplasma gondii [9]": {"system": "Toxoplasma gondii", "experiment": "Antiparasitic activity against green fluorescent protein expressing […] deficient Toxoplasma gondii RH infected in HFF assessed as reduction of ycf24/UPRT genes copy number ratio at 1 uM treated for 48 hrs immediately after infection followed by reinoculated into fresh HFF monolayers measured after 48 hrs by RT-PCR analysis", "type": "functional", "outline": "(§2)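 Tachyzoites were seeded on confluent HFF in 6-well plates at 2×10^5 per well, in DMEM with 10% FBS and 1% PS at 37 °C, 5% CO2. Harvested tachyzoites were reinoculated into fresh HFF without drug for a second cycle. Parasites were pelleted by centrifugation and the plastid ycf24 to nuclear UPRT copy ratio was read by qPCR (40 cycles, 94 °C 3 s / 60 °C 30 s). At least triplicate.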"}, "Toxoplasma gondii [10]": {"system": "Toxoplasma gondii", "experiment": "Antiparasitic activity against clindamycin-resistant Toxoplasma gondii 4 infected in HFF assessed as reduction of ycf24/UPRT genes copy number ratio at 1 uM treated for 48 hrs immediately after infection followed by reinoculated into fresh HFF monolayers measured after 48 hrs by RT-PCR analysis", "type": "functional", "outline": "as §2"}}, "note": "The source made the active and inactive calls. No cut-off for these calls is given here."}
{"smiles": "CC[C@H]1OC(=O)[C@H](C)[C@@H](O[C@H]2C[C@@](C)(OC)[C@@H](O)[C@H](C)O2)[C@H](C)[C@@H](O[C@@H]2O[C@H](C)C[C@H](N(C)C)[C@H]2O)[C@](C)(O)C[C@@H](C)CN(Cc2ccc(C)cc2)[C@H](C)[C@@H](O)[C@]1(C)O", "values": [{"measurement": "MIC", "setting": "Bacillus subtilis", "result": 0.3, "unit": "µM"}, {"measurement": "CC50", "setting": "HFF", "result": 38, "unit": "µM"}, {"measurement": "IC50", "setting": "Toxoplasma gondii [1]", "result": 5, "unit": "µM"}, {"measurement": "IC50", "setting": "Toxoplasma gondii [2]", "result": 0.6, "unit": "µM"}, {"measurement": "IC50", "setting": "Toxoplasma gondii [3]", "result": 9, "unit": "µM"}, {"measurement": "IC50", "setting": "Toxoplasma gondii [4]", "result": 0.7, "unit": "µM"}, {"measurement": "Activity", "setting": "Toxoplasma gondii [5]", "result": "Active"}]}
{"smiles": "C=CCO[C@]1(C)C[C@@H](C)CN(Cc2ccccc2)[C@H](C)[C@@H](O)[C@](C)(O)[C@@H](CC)OC(=O)[C@H](C)[C@@H](O[C@H]2C[C@@](C)(OC)[C@@H](O)[C@H](C)O2)[C@H](C)[C@H]1O[C@@H]1O[C@H](C)C[C@H](N(C)C)[C@H]1O", "values": [{"measurement": "IC50", "setting": "Toxoplasma gondii [6]", "result": 5, "unit": "µM"}, {"measurement": "MIC", "setting": "Bacillus subtilis", "result": 6, "unit": "µM"}, {"measurement": "CC50", "setting": "HFF", "result": 14, "unit": "µM"}, {"measurement": "IC50", "setting": "Toxoplasma gondii [1]", "result": 7, "unit": "µM"}, {"measurement": "IC50", "setting": "Toxoplasma gondii [2]", "result": 10, "unit": "µM"}, {"measurement": "IC50", "setting": "Toxoplasma gondii [3]", "result": "> 10", "unit": "µM"}, {"measurement": "IC50", "setting": "Toxoplasma gondii [4]", "result": "> 10", "unit": "µM"}]}
{"smiles": "CC[C@H]1OC(=O)[C@H](C)[C@@H](O[C@H]2C[C@@](C)(OC)[C@@H](O)[C@H](C)O2)[C@H](C)[C@@H](O[C@@H]2O[C@H](C)C[C@H](N(C)C)[C@H]2O)[C@](C)(OC)C[C@@H](C)CN(Cc2ccccc2)[C@H](C)[C@@H](O)[C@]1(C)O", "values": [{"measurement": "IC50", "setting": "Toxoplasma gondii [6]", "result": 2, "unit": "µM"}, {"measurement": "MIC", "setting": "Bacillus subtilis", "result": 0.3, "unit": "µM"}, {"measurement": "CC50", "setting": "HFF", "result": 13, "unit": "µM"}, {"measurement": "IC50", "setting": "Toxoplasma gondii [1]", "result": 7, "unit": "µM"}, {"measurement": "IC50", "setting": "Toxoplasma gondii [2]", "result": 5, "unit": "µM"}, {"measurement": "IC50", "setting": "Toxoplasma gondii [3]", "result": 10, "unit": "µM"}, {"measurement": "IC50", "setting": "Toxoplasma gondii [4]", "result": 4, "unit": "µM"}]}
{"smiles": "CCc1nc(N)nc(N)c1-c1ccc(Cl)cc1", "note": "[PYRIMETHAMINE]", "values": [{"measurement": "Ratio", "setting": "Toxoplasma gondii [7]", "result": 22}, {"measurement": "Ratio", "setting": "Toxoplasma gondii [8]", "result": 23}, {"measurement": "Ratio", "setting": "Toxoplasma gondii [9]", "result": 29}, {"measurement": "Ratio", "setting": "Toxoplasma gondii [10]", "result": 27}]}
{"smiles": "CC[C@H]1OC(=O)[C@H](C)[C@@H](O[C@H]2C[C@@](C)(OC)[C@@H](O)[C@H](C)O2)[C@H](C)[C@@H](O[C@@H]2O[C@H](C)C[C@H](N(C)C)[C@H]2O)[C@](C)(O)C[C@@H](C)CN(Cc2ccc(F)cc2)[C@H](C)[C@@H](O)[C@]1(C)O", "values": [{"measurement": "MIC", "setting": "Bacillus subtilis", "result": 0.3, "unit": "µM"}, {"measurement": "CC50", "setting": "HFF", "result": 31, "unit": "µM"}, {"measurement": "IC50", "setting": "Toxoplasma gondii [1]", "result": 6, "unit": "µM"}, {"measurement": "IC50", "setting": "Toxoplasma gondii [2]", "result": 0.5, "unit": "µM"}, {"measurement": "IC50", "setting": "Toxoplasma gondii [3]", "result": 9, "unit": "µM"}, {"measurement": "IC50", "setting": "Toxoplasma gondii [4]", "result": 0.7, "unit": "µM"}, {"measurement": "Activity", "setting": "Toxoplasma gondii [5]", "result": "Active"}]}
